Data on 17 molecules can be found in ChEMBL document CHEMBL3272177, “Hypolipidemic alkoxybenzoic acids” (1976).

Common to all, as to design: scale not given: the % may be the effect or the level left
Assay [1] is filed under the species Rattus norvegicus. The experiment in a line: Reduction in sterol level in CFE rat […] in serum at 0.3% of diet treated through diet for 6 days relative to control. The assay is classed as functional.
The species named for assay [2] is Rattus norvegicus. The experiment in a line: Reduction in triglyceride level in CFE rat […] in serum at 0.3% of diet treated through diet for 6 days relative to control. The class given is functional.
Assay [3] is filed under the species Rattus norvegicus. The experiment in a line: Reduction in sterol level in CFE rat […] in serum at 0.1% of diet treated through diet for 6 days relative to control. The class given is functional. The gist of the method:
(§1)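 Compound dissolved in methanol-chloroform (1:3 v/v), mixed into ground rat chow at 0.1, 0.05 or 0.025% (w/w), and solvent evaporated; controls received solvent-treated chow. Rats fed ad libitum with water for 6 days, then killed fed and bled. Serum sterols and triglycerides measured by autoanalyzer. Values given as percent of control, mean ± SE; significance by Student's t test.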

For assay [4], the species on record is Rattus norvegicus. The experiment in a line: Reduction in triglyceride level in CFE rat […] at 0.025% of diet treated through diet for 6 days relative to control. The class given is functional, Serum. In short, it runs like this: as §1
The species named for assay [5] is Rattus norvegicus. The experiment in a line: Reduction in triglyceride level in CFE rat […] in serum at 0.1% of diet treated through diet for 6 days relative to control. The assay is classed as functional. The gist of the method:
as §1

Assay [6] is filed under the species Rattus norvegicus. The experiment in a line: Reduction in triglyceride level in CFE rat […] in serum at 0.05% of diet treated through diet for 6 days relative to control. The assay is classed as functional. In short, it runs like this: as §1
Assay [7] is filed under the species Rattus norvegicus. The experiment in a line: Reduction in sterol level in CFE rat […] at 0.025% of diet treated through diet for 6 days relative to control. The class given is functional, Serum. The gist of the method:
as §1

The species named for assay [8] is Rattus norvegicus. The experiment in a line: Reduction in sterol level in CFE rat […] in serum at 0.05% of diet treated through diet for 6 days relative to control. The class given is functional. In short, it runs like this:
as §1

Assay [9] is filed under the species Rattus norvegicus. The experiment in a line: Reduction in sterol level in CFE rat […] in serum at 0.005% of diet treated through diet for 6 days relative to control. The assay is classed as functional.
Assay [10] is filed under the species Rattus norvegicus. The experiment in a line: Reduction in triglyceride level in CFE rat […] in serum at 0.005% of diet treated through diet for 6 days relative to control. The assay is classed as functional.

For `CCOC(=O)C(C)(C)Oc1ccc(Cl)cc1` [CLOFIBRATE], the Activity is given as 81% in the assay listed under Rattus norvegicus [1] and 42% in the assay listed under Rattus norvegicus [2].
On to `CCCCCCCCCCCC(CCOc1ccc(C(=O)O)cc1)N=[N+]=[N-]` (centres undefined), for which the Activity in the assay listed under Rattus norvegicus [3] amounted to 76%; in the assay listed under Rattus norvegicus [4] it was 98%; in the assay listed under Rattus norvegicus [5] it was 55%; in the assay filed under Rattus norvegicus [6], 60%; in the assay listed under Rattus norvegicus [7] it was 105%; in the assay filed under Rattus norvegicus [8] it was 89%.
Take `CCSCCCCCCCCCCCCCCCCOc1ccc(C(=O)O)cc1`: the Activity in the assay listed under Rattus norvegicus [3] was found to be 90%; in the assay filed under Rattus norvegicus [4], 59%; in the assay filed under Rattus norvegicus [5] it was 45%; in the assay listed under Rattus norvegicus [6], 48%; in the assay listed under Rattus norvegicus [7], 89%; in the assay filed under Rattus norvegicus [8], 88%.
With `CCCCSCCCCCCCCCCCOc1ccc(C(=O)OC)cc1`, the Activity in the assay listed under Rattus norvegicus [3] was found to be 96%; in the assay listed under Rattus norvegicus [4] it was 87%; in the assay listed under Rattus norvegicus [5], 69%; in the assay filed under Rattus norvegicus [6] it was 62%; in the assay filed under Rattus norvegicus [7], 100%; in the assay listed under Rattus norvegicus [8], 92%.
Regarding `CCCCCCCCCCCC(Cl)CCOc1ccc(C(=O)OC)cc1` (centres undefined), the Activity in the assay listed under Rattus norvegicus [3] stood at 84%; in the assay filed under Rattus norvegicus [4], 80%; in the assay listed under Rattus norvegicus [5], 45%; in the assay filed under Rattus norvegicus [6] it was 53%; in the assay listed under Rattus norvegicus [7], 100%; in the assay listed under Rattus norvegicus [8], 87%.
As for `CCCCCCCCCC/C=C/CCCOc1ccc(C(=O)O)cc1`, the Activity amounted to 79% in the assay listed under Rattus norvegicus [3]; 72% in the assay listed under Rattus norvegicus [4]; 92% in the assay filed under Rattus norvegicus [5]; 76% in the assay listed under Rattus norvegicus [6]; 92% in the assay filed under Rattus norvegicus [7]; 92% in the assay filed under Rattus norvegicus [8].
`CCCCCCCCCCCCC/C=C\COc1ccc(C(=O)O)cc1`: the Activity in the assay filed under Rattus norvegicus [3] was determined as 90%; in the assay listed under Rattus norvegicus [4], 88%; in the assay filed under Rattus norvegicus [5], 60%; in the assay filed under Rattus norvegicus [6], 79%; in the assay filed under Rattus norvegicus [7], 95%; in the assay filed under Rattus norvegicus [8], 87%.
`FC(F)(F)c1ccc(-c2ccc(OCCN3CCCC3)cc2)cc1` [BOXIDINE]: the Activity in the assay listed under Rattus norvegicus [9] was determined as 60%; in the assay filed under Rattus norvegicus [10] it was 55%.
Turning to `CCCCCCCCCCCCCCCCOc1c(Br)cc(C(=O)OC)cc1Br`, the Activity in the assay listed under Rattus norvegicus [3] is 82%; in the assay listed under Rattus norvegicus [4], 96%; in the assay listed under Rattus norvegicus [5], 88%; in the assay filed under Rattus norvegicus [6] it was 103%; in the assay filed under Rattus norvegicus [7] it was 94%; in the assay filed under Rattus norvegicus [8], 94%.
With `CCCCNC(=O)CCCCCCCCCCOc1ccc(C(=O)OC)cc1`, the Activity in the assay listed under Rattus norvegicus [3] worked out at 96%; in the assay listed under Rattus norvegicus [4], 95%; in the assay filed under Rattus norvegicus [5] it was 81%; in the assay filed under Rattus norvegicus [6], 97%; in the assay listed under Rattus norvegicus [7], 99%; in the assay listed under Rattus norvegicus [8] it was 100%.
`O=C(O)c1ccc(OCCCCCCCCCCCCCCCCS)cc1`: the Activity in the assay listed under Rattus norvegicus [3] is listed as 83%; in the assay filed under Rattus norvegicus [4], 51%; in the assay listed under Rattus norvegicus [5], 37%; in the assay listed under Rattus norvegicus [6] it was 35%; in the assay listed under Rattus norvegicus [7], 82%; in the assay listed under Rattus norvegicus [8] it was 82%.
Take `CCCCCCCCCCC/C=C/CCCOc1ccc(C(=O)O)cc1`: the Activity in the assay listed under Rattus norvegicus [3] is recorded as 69%; in the assay listed under Rattus norvegicus [4], 76%; in the assay listed under Rattus norvegicus [5], 59%; in the assay listed under Rattus norvegicus [6] it was 76%; in the assay filed under Rattus norvegicus [7], 75%; in the assay filed under Rattus norvegicus [8], 67%.
`CCCCCCCCCCCCCCCCOc1c(Cl)cc(C(=O)O)cc1Cl`: the Activity in the assay listed under Rattus norvegicus [3] was found to be 103%; in the assay filed under Rattus norvegicus [4] it was 100%; in the assay listed under Rattus norvegicus [5], 103%; in the assay listed under Rattus norvegicus [6] it was 89%; in the assay listed under Rattus norvegicus [7] it was 98%; in the assay listed under Rattus norvegicus [8], 105%.
Turning to `CCCCCCCCC/C=C/CCCOc1ccc(C(=O)O)cc1`, the Activity in the assay listed under Rattus norvegicus [3] was 77%; in the assay filed under Rattus norvegicus [4], 89%; in the assay listed under Rattus norvegicus [5], 87%; in the assay filed under Rattus norvegicus [6] it was 89%; in the assay listed under Rattus norvegicus [7] it was 87%; in the assay listed under Rattus norvegicus [8], 73%.
Consider `COCCCCCCCCCCCOc1ccc(C(=O)OC)cc1`, for which the Activity in the assay filed under Rattus norvegicus [3] is 104%; in the assay listed under Rattus norvegicus [4], 77%; in the assay listed under Rattus norvegicus [5], 36%; in the assay filed under Rattus norvegicus [6] it was 69%; in the assay filed under Rattus norvegicus [7], 93%; in the assay filed under Rattus norvegicus [8], 96%.
As to `CC(C)=CCC/C(C)=C/CC/C(C)=C/COc1ccc(C(=O)O)cc1`, the Activity in the assay filed under Rattus norvegicus [3] is 87%; in the assay filed under Rattus norvegicus [4] it was 131%; in the assay listed under Rattus norvegicus [5] it was 133%; in the assay listed under Rattus norvegicus [6], 111%; in the assay filed under Rattus norvegicus [7] it was 108%; in the assay filed under Rattus norvegicus [8], 102%.
As to `COC(=O)c1ccc(OCCCCCCCCCCCSCc2ccccc2)cc1`, the Activity worked out at 87% in the assay filed under Rattus norvegicus [3]; 64% in the assay filed under Rattus norvegicus [4]; 58% in the assay filed under Rattus norvegicus [5]; 49% in the assay filed under Rattus norvegicus [6]; 91% in the assay listed under Rattus norvegicus [7]; 85% in the assay filed under Rattus norvegicus [8].
